We go through 62 compounds from ChEMBL document CHEMBL1240409, “Design, synthesis and evaluation of (E)-alpha-benzylthio chalcones as novel inhibitors of BCR-ABL kinase” (Bioorg Med Chem, 2010).

Bounds are passed on as bounds.

The test system of experiment [1] is K562. Put plainly: Growth inhibition of human K562 cells expressing p210Bcr/Abl after 96 hrs by trypan blue exclusion assay. It is filed as functional, cell-based. The conditions noted are these: K562, 96 h. The gist of the method:
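K562 cells were kept in RPMI with 10% FBS and penicillin–streptomycin at 37 °C under 5% CO2. Cells were seeded at 1 × 10^5 cells/mL with a range of compound concentrations, using DMSO as the negative control. After 96 h, viability was counted by Trypan blue exclusion and expressed as percent of DMSO control to derive GI50.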

The test system of experiment [2] is DU-145. In words: Growth inhibition of human DU145 cells after 96 hrs by trypan blue exclusion assay. It is filed as functional. The conditions noted are these: DU-145, 96 h.

In general, GI50 refers to the concentration that inhibits growth by half. In the case of `Cc1cc(C)cc(/C=C(\C(=O)c2ccc(Cl)cc2)S(=O)(=O)c2ccc(Br)cc2)c1`, the GI50 in experiment [1] and in experiment [2] was 10 µM each time.

In the case of `Cc1ccc(/C=C(/SCc2ccc(F)cc2)C(=O)c2ccc(Cl)cc2)s1`, the GI50 in experiment [1] and in experiment [2] was more than 100 µM each time.

Regarding `COc1ccc(/C=C(/Sc2ccc(Br)cc2)C(=O)c2ccc(Cl)cc2)cc1`, the GI50 in experiment [1] was determined as 1 µM; in experiment [2] it was 50 µM.

Take `Cc1ccc(S/C(=C/c2ccc(C)s2)C(=O)c2ccc(Br)cc2)cc1`: the GI50 in experiment [1] was 50 µM; in experiment [2], more than 100 µM.

In the case of `O=C(/C(=C\c1ccc(Cl)cc1)SCc1ccc(F)cc1)c1ccc(Cl)cc1`, the values for the GI50 in experiment [1] and in experiment [2] were 1 µM and 10 µM, respectively.

As for `O=C(O)c1ccc(C(=O)/C(=C\c2ccc(Br)c([N+](=O)[O-])c2)SCc2ccccc2Cl)cc1`, the GI50 in experiment [1] and in experiment [2] was 1 µM throughout.

Regarding `Cc1ccc(S/C(=C/c2ccc(Cl)c(Cl)c2)C(=O)c2ccc(Br)cc2)cc1`, the GI50 in experiment [1] and in experiment [2] was 50 µM throughout.

With `Cc1ccc(CS(=O)(=O)/C(=C/c2cccc(Cl)c2Cl)C(=O)c2ccc(Cl)cc2)cc1`, the GI50 in experiment [1] and in experiment [2] was 1 µM in each case.

For `O=C(/C(=C\c1ccccc1OCc1ccccc1)Sc1ccc(F)cc1)c1ccc(Cl)cc1`, the GI50 in experiment [1] and in experiment [2] was 1 µM throughout.

In the case of `Cc1ccc(S(=O)(=O)/C(=C/c2ccc(F)cc2F)C(=O)c2ccc(Br)cc2)cc1`, the GI50 in experiment [1] and in experiment [2] was more than 100 µM in each case.

For the compound `COc1ccc(/C=C(/Sc2ccccc2Cl)C(=O)c2ccc(Cl)cc2)c(OC)c1OC`, the GI50 in experiment [1] stood at 1 µM; in experiment [2] it was 10 µM.

For `O=C(/C(=C\c1ccc(O)cc1)SCc1ccc(F)cc1)c1ccc(Cl)cc1`, the GI50 in experiment [1] worked out at 10 µM; in experiment [2], 25 µM.

On to `O=C(/C(=C\c1c(O)cc(O)cc1O)SCc1ccc(Cl)cc1Cl)c1ccc(Cl)cc1`, for which the GI50 in experiment [1] was more than 100 µM; in experiment [2], 25 µM.

For the compound `Cc1ccc(CS(=O)(=O)/C(=C/c2ccccc2Br)C(=O)c2ccc(Cl)cc2)cc1`, the GI50 in experiment [1] and in experiment [2] was 25 µM in each case.

Turning to `O=C(/C(=C\c1ccc([N+](=O)[O-])c(O)c1)SCc1ccc(Br)cc1)c1c(F)c(F)c(F)c(F)c1F`, the GI50 is 1 µM in experiment [1] and 10 µM in experiment [2].

In the case of `COc1cc(OC)c(/C=C(/SCc2ccc(Cl)cc2)C(=O)c2ccc(Br)cc2)c(OC)c1`, the values for the GI50 in experiment [1] and in experiment [2] were 10 µM and 1 µM, respectively.

In the case of `COc1ccc(C(=O)/C(=C\c2ccc(Br)cc2)S(=O)(=O)c2ccc(F)cc2)cc1`, the GI50 in experiment [1] and in experiment [2] was 1 µM throughout.

For `COc1cc(OC)c(/C=C(\C(=O)c2ccc(Cl)cc2)S(=O)(=O)Cc2ccc(F)cc2)c(OC)c1`, the GI50 amounted to 1 µM in experiment [1] and 25 µM in experiment [2].

In the case of `O=C(/C(=C\c1ccc(O)cc1)SCc1ccc(F)cc1)c1ccc(Br)cc1`, the GI50 in experiment [1] came to 1 µM; in experiment [2] it was 10 µM.

On to `Cc1ccc(S/C(=C/c2ccc(F)c(C)c2)C(=O)c2ccc(Br)cc2)cc1`, for which the GI50 in experiment [1] was 1 µM; in experiment [2] it was 25 µM.

For the compound `O=C(/C(=C\c1ccc(OC(F)(F)F)cc1)S(=O)(=O)c1ccc(Br)cc1)c1ccc(Br)cc1`, the GI50 in experiment [1] and in experiment [2] was 25 µM throughout.

In the case of `CCOc1cc(/C=C(\C(=O)c2ccc(Cl)cc2)S(=O)(=O)Cc2ccc(Cl)cc2)ccc1O`, the GI50 in experiment [1] and in experiment [2] was 10 µM in each case.

Regarding `O=C(C(=Cc1ccc(Br)cc1)S(=O)(=O)Cc1ccc(I)cc1)c1ccc(Br)cc1`, the GI50 in experiment [1] and in experiment [2] was more than 50 µM in each case.

Take `Cc1cc(F)ccc1/C=C(/SCc1ccc(F)cc1)C(=O)c1ccc(Br)cc1`: the GI50 in experiment [1] and in experiment [2] was 10 µM in each case.

With `O=C(/C(=C\c1cccc(Cl)c1Cl)SCc1ccc(Cl)cc1)c1ccc(Br)cc1`, the GI50 in experiment [1] and in experiment [2] was 10 µM throughout.

Regarding `O=C(/C(=C\c1ccc(O)c([N+](=O)[O-])c1)SCc1ccc(Cl)cc1)c1ccc(Cl)cc1`, the GI50 in experiment [1] and in experiment [2] was 10 µM each time.

In the case of `Cc1ccc(CS(=O)(=O)/C(=C/c2ccc(N(C)C)cc2)C(=O)c2ccc(Cl)cc2)cc1`, the GI50 in experiment [1] and in experiment [2] was 50 µM throughout.

Regarding `COc1ccc(/C=C(\C(=O)c2ccc(Cl)cc2)S(=O)(=O)c2ccc(Br)cc2)cc1`, the GI50 in experiment [1] and in experiment [2] was 10 µM each time.

Take `Cc1ccc(CS/C(=C/c2cc([N+](=O)[O-])ccc2F)C(=O)c2ccc(Cl)cc2)cc1`: the concentration for 50% growth inhibition (GI50) in experiment [1] and in experiment [2] was 1 µM in each case.

`COc1ccc(C(=O)/C(=C\c2ccc(OC)c(O)c2)Sc2ccc(F)cc2)cc1`: the GI50 in experiment [1] and in experiment [2] was 1 µM in each case.

`O=C(/C(=C\c1ccc(O)c([N+](=O)[O-])c1)S(=O)(=O)Cc1ccc(Br)cc1)c1c(F)c(F)c(F)c(F)c1F`: the GI50 in experiment [1] and in experiment [2] was 50 µM throughout.

For `Cc1ccc(S/C(=C/c2ccc(N(C)C)cc2)C(=O)c2ccc(Cl)cc2)cc1`, the GI50 in experiment [1] and in experiment [2] was more than 100 µM throughout.

With `Cc1ccc(S(=O)(=O)/C(=C/c2cc(C)ccc2C)C(=O)c2ccc(Cl)cc2)cc1`, the GI50 in experiment [1] and in experiment [2] was 1 µM throughout.

For the compound `O=C(/C(=C\c1cc([N+](=O)[O-])ccc1F)S(=O)(=O)Cc1ccc(F)cc1)c1ccc(Br)cc1`, the GI50 in experiment [1] is 50 µM; in experiment [2], more than 100 µM.

In the case of `O=C(/C(=C\c1ccc(O)c([N+](=O)[O-])c1)Sc1ccccc1Br)c1ccc(Cl)cc1`, the results for the GI50 in experiment [1] and in experiment [2] were 10 µM and 25 µM, respectively.

Consider `CSc1ccc(/C=C(/Sc2ccc(C)cc2)C(=O)c2ccc(Br)cc2)cc1`, for which the results for the GI50 in experiment [1] and in experiment [2] were 1 µM and 50 µM, respectively.

For the compound `Cc1ccsc1/C=C(/SCc1ccc(Cl)cc1)C(=O)c1ccc([N+](=O)[O-])cc1`, the GI50 in experiment [1] and in experiment [2] was more than 100 µM in each case.

`Cc1ccc(CS(=O)(=O)/C(=C/c2ccc(C)s2)C(=O)c2ccc(Cl)cc2)cc1`: the GI50 in experiment [1] and in experiment [2] was 25 µM each time.

For `O=C(/C(=C\c1ccc(Oc2ccccc2)cc1)Sc1ccc(Br)cc1)c1ccc(Br)cc1`, the GI50 in experiment [1] and in experiment [2] was 50 µM in each case.

For `Cc1ccc(CS/C(=C/c2ccc(F)c(C)c2)C(=O)c2ccc(Cl)cc2)cc1`, the GI50 in experiment [1] was determined as 10 µM; in experiment [2] it was 25 µM.

As to `O=C(/C(=C\c1ccc(Cl)cc1)SCc1ccccc1Cl)c1ccc(Cl)cc1`, the GI50 in experiment [1] was 1 µM; in experiment [2], 12 µM.

Regarding `COc1ccc(/C=C(\C(=O)c2ccc(Br)cc2)S(=O)(=O)c2ccc(Br)cc2)cc1`, the 50% growth inhibitory concentration (GI50) in experiment [1] came to 10 µM; in experiment [2], 25 µM.

On to `Cc1ccc(S/C(=C/c2c(O)cc(O)cc2O)C(=O)c2ccc(Cl)cc2)cc1`, for which the GI50 in experiment [1] and in experiment [2] was more than 100 µM throughout.

As to `Cc1ccc(CS/C(=C/c2ccc(N(C)C)cc2)C(=O)c2ccc(Cl)cc2)cc1`, the figures for the 50% growth inhibitory concentration (GI50) in experiment [1] and in experiment [2] were 15 µM and more than 100 µM, respectively.

For the compound `O=C(/C(=C\c1ccccc1OCc1ccccc1)Sc1ccc(Br)cc1)c1ccc(Cl)cc1`, the GI50 in experiment [1] and in experiment [2] was 10 µM throughout.

With `Cc1ccc(S(=O)(=O)/C(=C/c2ccc(Br)cc2)C(=O)c2ccc(Br)cc2)cc1`, the GI50 was 4 µM in experiment [1] and 10 µM in experiment [2].

`Cc1ccc(S/C(=C/c2c[nH]c3ccccc23)C(=O)c2ccc(Cl)cc2)cc1`: the concentration for 50% growth inhibition (GI50) in experiment [1] came to 1 µM; in experiment [2], 10 µM.

Regarding `COc1ccc(/C=C(/SCc2ccc(F)cc2)C(=O)c2ccc(Br)cc2)cc1O`, the GI50 in experiment [1] and in experiment [2] was 1 µM each time.

For the compound `COc1ccc(/C=C(/SCc2ccc(F)cc2)C(=O)c2ccc(Br)cc2)cc1`, the values for the GI50 in experiment [1] and in experiment [2] were 1 µM and 50 µM, respectively.

Take `Cc1ccc(CS/C(=C/c2ccccc2F)C(=O)c2ccc(Cl)cc2)cc1`: the values for the GI50 in experiment [1] and in experiment [2] were 1 µM and 10 µM, respectively.

Take `COc1ccc(/C=C(/SCc2ccc(Cl)cc2)C(=O)c2ccc(Br)cc2)cc1`: the GI50 was 1 µM in experiment [1] and 10 µM in experiment [2].

As for `COc1ccc(C(=O)/C(=C\c2ccc(Cl)cc2)S(=O)(=O)c2ccc(Cl)cc2)cc1`, the 50% growth inhibitory concentration (GI50) in experiment [1] and in experiment [2] was 4 µM throughout.

As to `O=C(/C(=C\c1ccc(O)cc1)SCc1ccc(Cl)c(Cl)c1)c1ccc(Cl)cc1`, the GI50 in experiment [1] and in experiment [2] was 1 µM in each case.

With `Cc1ccc(CS/C(=C/c2ccc(F)cc2C(F)(F)F)C(=O)c2ccc(Cl)cc2)cc1`, the GI50 in experiment [1] and in experiment [2] was 50 µM in each case.

As for `O=C(/C(=C\c1ccc([N+](=O)[O-])c(O)c1)SCc1ccc(Br)cc1)c1ccc(C(F)(F)F)cc1`, the GI50 in experiment [1] and in experiment [2] was 1 µM throughout.

As to `Cc1ccc(CS(=O)(=O)/C(=C/c2ccccc2OCc2ccccc2)C(=O)c2ccc(Cl)cc2)cc1`, the GI50 in experiment [1] and in experiment [2] was 1 µM throughout.

As to `Cc1ccc(S/C(=C/c2ccc(Cl)cc2)C(=O)c2ccc(Cl)cc2)cc1`, the GI50 in experiment [1] came to 1 µM; in experiment [2] it was 10 µM.

Regarding `Cc1ccc(CS(=O)(=O)/C(=C/c2c[nH]c3ccc(Br)cc23)C(=O)c2ccc(Cl)cc2)cc1`, the concentration for 50% growth inhibition (GI50) in experiment [1] and in experiment [2] was 10 µM in each case.

Consider `O=C(/C(=C\c1ccc(O)cc1O)S(=O)(=O)c1ccccc1Br)c1ccc(Br)cc1`, for which the GI50 in experiment [1] was 50 µM; in experiment [2], more than 100 µM.

In the case of `CN(C)c1ccc(/C=C(/SCc2ccc(Br)cc2)C(=O)c2ccc(C(=O)O)cc2)cc1`, the GI50 in experiment [1] and in experiment [2] was 50 µM in each case.

Take `O=C(O)c1ccc(C(=O)/C(=C\c2ccc(Br)cc2)SCc2ccc(Br)cc2)cc1`: the GI50 in experiment [1] and in experiment [2] was 1 µM throughout.

In the case of `Cc1ccc(S/C(=C/c2cc([N+](=O)[O-])ccc2F)C(=O)c2ccc(Cl)cc2)cc1`, the GI50 in experiment [1] came out at 1 µM; in experiment [2], 10 µM.
